Measurements as given in article PMC5776680 (Biochemistry, 2017).

Key:
Format in all cases: biochemical
[1] = target: human recombinant PRMT1 (Homo sapiens, UniProt Q99873); assay: PRMT1 single-point radioactive methylation assay; settings: compared with the unmodified peptide
[2] = target: T1, PRMT8 (Homo sapiens, UniProt Q9NR22); assay: PRMT8 single-point radioactive methylation assay; settings: compared with the unmodified peptide
[3] = target: T2, truncated PRMT3 (residues 211–531) (Homo sapiens, UniProt O60678); assay: PRMT3 steady-state kinetics, radioactive filter-binding methylation assay
T2 sequence (O60678 211-531): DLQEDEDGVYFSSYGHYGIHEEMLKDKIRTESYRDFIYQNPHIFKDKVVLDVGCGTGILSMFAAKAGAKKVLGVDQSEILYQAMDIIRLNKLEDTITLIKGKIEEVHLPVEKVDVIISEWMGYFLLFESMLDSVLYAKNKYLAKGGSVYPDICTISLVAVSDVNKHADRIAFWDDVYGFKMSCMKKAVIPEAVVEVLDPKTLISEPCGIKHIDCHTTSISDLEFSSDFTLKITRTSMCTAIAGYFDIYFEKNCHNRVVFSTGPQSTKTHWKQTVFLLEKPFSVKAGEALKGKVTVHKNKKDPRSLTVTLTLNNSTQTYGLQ
Summary of the method: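 E. coli-expressed His-tagged PRMT3 (residues 211–531) was used. Reactions in 50 mM HEPES pH 8, 10 mM NaCl, 0.5 mM EDTA, 0.5 mM DTT contained 0.25–8 μM N-acetylated H4(1–20) peptide (unmodified, K5me or K5ac). Products were P81 filter-bound, washed with NaHCO3 pH 9 and scintillation-counted. Rates (product/[E] per min) were fitted to the Hill or Michaelis-Menten equation, at least duplicate.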

[4] = target: T1, PRMT8; assay: PRMT8 steady-state kinetics, radioactive filter-binding methylation assay; settings: 0.05 μM PRMT8, 15 μM [14C]-SAM, 35 min, 30 °C; data not shown
Summary of the method: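 Recombinant His-tagged PRMT8 was expressed in E. coli BL21(DE3) and Ni-NTA purified. Reactions were run in 50 mM HEPES pH 8, 10 mM NaCl, 0.5 mM EDTA, 0.5 mM DTT with 0.25–16 μM N-acetylated H4(1–20) peptide (unmodified, K5me or K5ac), initiated with enzyme. They were isopropanol-quenched, P81 filter-bound, washed with NaHCO3 pH 9 and scintillation-counted against [14C]-SAM reference. Rates were Hill-fitted, at least duplicate.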

[5] = target: T2, truncated PRMT3 (residues 211–531); assay: PRMT3 single-point radioactive methylation assay; settings: 0.05 μM PRMT3, 5 μM [14C]-SAM, 10 μM peptide, 30 °C, 35 min

T1 sequence (Q9NR22 whole entry, the tested form may be a part): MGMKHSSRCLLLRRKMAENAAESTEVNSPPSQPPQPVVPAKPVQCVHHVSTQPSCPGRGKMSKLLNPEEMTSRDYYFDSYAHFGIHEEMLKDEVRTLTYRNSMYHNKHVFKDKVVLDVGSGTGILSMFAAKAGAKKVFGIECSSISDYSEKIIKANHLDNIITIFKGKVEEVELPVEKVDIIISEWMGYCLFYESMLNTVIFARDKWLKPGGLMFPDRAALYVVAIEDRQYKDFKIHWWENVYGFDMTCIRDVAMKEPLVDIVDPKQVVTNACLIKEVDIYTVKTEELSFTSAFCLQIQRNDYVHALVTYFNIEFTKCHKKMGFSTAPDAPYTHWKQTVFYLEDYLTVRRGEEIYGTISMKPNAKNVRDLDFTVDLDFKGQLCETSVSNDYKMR
Chain of human recombinant PRMT1 (Q99873 whole entry): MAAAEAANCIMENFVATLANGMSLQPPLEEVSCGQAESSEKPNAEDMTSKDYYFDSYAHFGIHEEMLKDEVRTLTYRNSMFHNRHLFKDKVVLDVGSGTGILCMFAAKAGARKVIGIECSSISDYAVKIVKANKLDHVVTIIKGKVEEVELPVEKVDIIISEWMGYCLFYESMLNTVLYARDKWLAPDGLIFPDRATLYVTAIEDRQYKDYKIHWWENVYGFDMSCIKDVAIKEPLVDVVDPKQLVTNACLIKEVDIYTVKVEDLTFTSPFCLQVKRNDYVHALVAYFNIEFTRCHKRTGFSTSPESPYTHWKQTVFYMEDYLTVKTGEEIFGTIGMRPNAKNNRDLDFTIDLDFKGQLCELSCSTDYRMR

In the case of “Ac-H4(1-21): N-terminally acetylated histone H4 peptide, residues 1-21”, the “effect of the modification on arginine methylation by PRMT1” value [1] is reported as “did not strongly affect arginine methylation” and the “effect of the modification on arginine methylation by PRMT8” value [2] is reported as “did not strongly affect arginine methylation”.
In the case of “Ac-SGRGKacGGKGLGKGGAKRHRK [Ac-H4(1-20)K5ac]”, the “increase of K0.5 in comparison to Ac-H4(1-20)” value ([3]; PRMT3, Hill fit) is reported as 2 fold.
“Ac-SGRGKmeGGKGLGKGGAKRHRK [Ac-H4(1-20)K5me]” was tested, and the “peptide concentration above which substrate inhibition appeared” value ([3]; 0.05 μM PRMT3, 15 μM [14C]-SAM, 35 min, 30 °C, data not shown) was “above 8 μM”, the “increase of kcat in comparison to Ac-H4(1-20)” value ([3]; PRMT3, Hill fit) was 3 fold and the “catalytic efficiency higher than Ac-H4(1-20)” value ([3]; PRMT3, kcat/K0.5) was about 4 fold. For the same substance, the “peptide concentration above which substrate inhibition appeared” value [4] was “above 4 μM” and the “increase in arginine methylation in comparison to Ac-H4(1-20)” value [5] was “over 5 fold”.
